Results as given in ChEMBL document CHEMBL1121516, “Synthesis and biological activity of fluoroalkylamine derivatives of narcotic analgesics” (J Med Chem, 1980).
Activity calls are given as the source filed them. No cut-off for these calls is given here.

Columns and labels:
Cavia porcellus [1] = species on record: Cavia porcellus; experiment: Inhibitory Dose required to reduce electrically stimulated contractions by 50% in guinea pig ileum; type: functional; details: read-out: ID50 (the source's name)
Mus musculus [2] = species on record: Mus musculus; experiment: (§1) Antagonist potency was evaluated in the mouse vas deferens relative to naloxone = 1; type: functional
Mus musculus [3] = species on record: Mus musculus; experiment: Equilibrium dissociation constant (Ke) against response produced by normorphine in the mouse vas deferens; type: functional
Mus musculus [4] = species on record: Mus musculus; experiment: Analgesic activity determined in the mouse hot plate test expressed as ED50; Range is 6.3-14.8; type: functional
[5] = biological target: T1, Opioid receptors; mu/kappa/delta (Homo sapiens, UniProt P41145+P41143+P35372); experiment: Inhibition of Opioid receptors with [3H]naloxone binding in the absence of NaCl; type: protein assay, Cavia porcellus
[6] = biological target: T1, Opioid receptors; mu/kappa/delta; experiment: Inhibition of Opioid receptors binding by inhibiting specific [3H]naloxone binding by 50% in the presence of 100 mM NaCl; type: protein assay, Cavia porcellus
Cavia porcellus [7] = species on record: Cavia porcellus; experiment: Agonist potency evaluated in the guinea pig ileum; type: functional
[8] = […] (pKa) value was evaluated; type: physicochemical
Summary of the method: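 pKa by potentiometric titration in distilled water at 24 °C. Compound dissolved at 5 to 7.5×10^-3 M and titrated with 0.1039 M NaOH, with pH change followed on a pH meter. Each compound run in triplicate.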

Mus musculus [9] = species on record: Mus musculus; experiment: Analgesic activity determined in the mouse hot plate test expressed as ED50; Range is 17.8-72.1; type: functional
Mus musculus [10] = species on record: Mus musculus; experiment: Analgesic activity determined in the mouse hot plate test expressed as ED50; IA means in active to 100; type: functional, organism-based
Rattus norvegicus [11] = experiment: Serum citrate level when administered intraperitoneally at dose 12.5 mg/kg in 5 rats; type: functional, organism-based; parameters: dose 12.5 mg/kg
Summary of the method: (§2)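 Male Sprague–Dawley rats (200–225 g), dosed ip. Blood centrifuged to obtain serum, and citrate measured by the Camp and Farmer procedure. Values reported as mg/mL with SE.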

Cavia porcellus [12] = species on record: Cavia porcellus; experiment: as §1; type: functional
Mus musculus [13] = species on record: Mus musculus; experiment: Analgesic activity determined in the mouse hot plate test expressed as ED50; I = inactive at 40; type: functional, organism-based
Rattus norvegicus [14] = experiment: Serum citrate level when administered intraperitoneally at dose 45 mg/kg in 7 rats; type: functional, organism-based; parameters: dose 45 mg/kg; summary of the method: as §2
Cavia porcellus [15] = species on record: Cavia porcellus; experiment: Inhibitory Dose required to reduce electrically stimulated contractions by 50% in guinea pig ileum; I = Infinite; type: functional
Cavia porcellus [16] = species on record: Cavia porcellus; experiment: Agonist potency was evaluated in the guinea pig ileum; type: functional
Mus musculus [17] = species on record: Mus musculus; experiment: Analgesic activity determined in the mouse hot plate test expressed as ED50; Range is 6.4-12.8; type: functional
Mus musculus [18] = species on record: Mus musculus; experiment: Analgesic activity determined in the mouse hot plate test expressed as ED50
Mus musculus [19] = species on record: Mus musculus; experiment: Analgesic activity determined in the mouse hot plate test expressed as ED50; value ranges from 3.2-6.1; type: functional
Rattus norvegicus [20] = experiment: Serum citrate level when administered intraperitoneally at dose 40 mg/kg in 6 rats; type: functional, organism-based; parameters: dose 40 mg/kg; summary of the method: as §2
Mus musculus [21] = species on record: Mus musculus; experiment: Analgesic activity determined in the mouse hot plate test expressed as ED50; value ranges from 12.7-29.8; type: functional

## CS(=O)(=O)O.C[C@H]1C2Cc3ccc(O)cc3[C@@]1(C)CCN2CC(F)F
Cavia porcellus [1]
  IC50: 453 nM
Mus musculus [2]
  Antagonist potency: 0.001
Mus musculus [3]
  Ke: 2930 nM
Mus musculus [4]
  ED50: 9.7 mg/kg
[5]
  IC50: 1000 nM
[6]
  IC50: 1150 nM
Cavia porcellus [7]
  Agonist potency: 0.16
[8]
  pKa: 6.52

## CCN1CC[C@]2(C)c3cc(O)ccc3CC1[C@@H]2C.CS(=O)(=O)O
[5]
  IC50: 180 nM
[6]
  IC50: 200 nM
[8]
  pKa: 9.42
Mus musculus [9]
  ED50: 44.7 mg/kg

## CCOC(=O)C1(c2ccccc2)CCN(CC(F)F)CC1.Cl
[5]
  IC50: 85000 nM
Mus musculus [10]
  ED50: inactive
[6]
  IC50: 110000 nM
[8]
  pKa: 5.23

## O=C(O)CF
Rattus norvegicus [11]
  Level: 132 mg/mL

## CS(=O)(=O)O.C[C@H]1C2Cc3ccc(O)cc3[C@@]1(C)CCN2CC(F)(F)F
Cavia porcellus [12]
  Agonist potency: 0
[5]
  IC50: 1700 nM
[6]
  IC50: 2500 nM
[8]
  pKa: 4.56
Mus musculus [13]
  ED50: inactive

## CS(=O)(=O)O.C[C@H]1C2Cc3ccc(O)cc3[C@@]1(C)CCN2CCF
Rattus norvegicus [14]
  Level: 121 mg/mL
[5]
  IC50: 50 nM
Cavia porcellus [15]
  ID50: inactive
[6]
  IC50: 100 nM
Cavia porcellus [16]
  Agonist potency: 0
[8]
  pKa: 8.35
Mus musculus [17]
  ED50: 9.16 mg/kg

## CCOC(=O)C1(c2ccccc2)CCN(CC(F)(F)F)CC1.Cl
[5]
  IC50: 10000 nM
Mus musculus [10]
  ED50: inactive
[6]
  IC50: 60000 nM
[8]
  pKa: 3.13

## CN1CC[C@]23c4c5ccc(O)c4O[C@H]2[C@@H](O)C=C[C@H]3[C@H]1C5 [MORPHINE]
Mus musculus [18]
  ED50: 1.2 mg/kg

## CCOC(=O)C1(c2ccccc2)CCN(CC)CC1.Cl
[5]
  IC50: 5000 nM
[6]
  IC50: 120000 nM
[8]
  pKa: 9.03
Mus musculus [19]
  ED50: 4.4 mg/kg

## CCOC(=O)C1(c2ccccc2)CCN(CCF)CC1.Cl
Rattus norvegicus [20]
  Level: 81 mg/mL
Mus musculus [21]
  ED50: 19.4 mg/kg
[5]
  IC50: 20000 nM
[6]
  IC50: 64000 nM
[8]
  pKa: 7.43
